Series [1] is described as follows: Teratogenic activity in rat embryo assessed as incidence of major malformation at 250 ug/mL after 45 hrs relative to control. The series is classed as toxicity. A digest of the protocol:
(§1)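 Time-pregnant rats were euthanized with CO2 on gestation day 9. Embryos were dissected on day 9.5 at stages 11a-11c and cultured in 2.0 mL rat serum plus 0.5 mL Waymouth's MB 752/1 with penicillin-streptomycin. Test material in EtOH-DMSO (1:1) was added at culture start, with a solvent control. Growth, development score and major malformations were assessed after 45 h; controls were pooled across experiments.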

Series [2] is described as follows: Teratogenic activity in rat embryo assessed as incidence of major malformation at 80 ug/mL after 45 hrs relative to control. The series is classed as toxicity. A digest of the protocol: as §1
Series [3] is described as follows: Teratogenic activity in rat embryo assessed as incidence of major malformation at 20 ug/mL after 45 hrs relative to control. The series is classed as toxicity. A digest of the protocol:
as §1

Series [4] can be described thus: Teratogenic activity in rat embryo assessed as incidence of major malformation at 50 ug/mL after 45 hrs relative to control. It counts as toxicity. A digest of the protocol:
as §1

The species entered for series [5] is Rattus norvegicus. The series is described as follows: Effect on growth and morphogenesis of organogenesis-staged rat embryo at 5 ug/mL after 45 hrs relative to control. It counts as functional. A digest of the protocol:
as §1

Series [6] can be described thus: Binding affinity to nicotinic receptor.
Series [7] is filed under the species Rattus norvegicus. The series can be described thus: Effect on growth and morphogenesis of organogenesis-staged rat embryo at 20 ug/mL after 45 hrs relative to control. It counts as functional. A digest of the protocol:
as §1

For series [8], the species on record is Rattus norvegicus. The series can be described thus: Effect on growth and morphogenesis of organogenesis-staged rat embryo at 80 ug/mL after 45 hrs relative to control. It counts as functional. The essentials: as §1
Series [9] is described as follows: Binding affinity to muscarinic acetylcholine receptor.
For series [10], the species on record is Rattus norvegicus. The series is described as follows: Effect on growth and morphogenesis of organogenesis-staged rat embryo at 250 ug/mL after 45 hrs relative to control. The series is classed as functional. A digest of the protocol:
as §1

A short description of series [11]: Teratogenic activity in rat embryo assessed as incidence of major malformation at 5 ug/mL after 45 hrs relative to control. It counts as toxicity. A digest of the protocol:
as §1

Series [12] in a line: Teratogenic activity in rat embryo assessed as incidence of major malformation at 1.25 ug/mL after 45 hrs relative to control. The series is classed as toxicity. The essentials:
as §1

The species named for series [13] is Rattus norvegicus. The series is described as follows: Effect on growth and morphogenesis of organogenesis-staged rat embryo at 1.25 ug/mL after 45 hrs relative to control. It counts as functional. The essentials: (§2)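 Rat whole embryo culture: gestation day 9.5 embryos (stages 11a-11c) dissected from time-pregnant dams. Medium was 2.0 mL rat serum plus 0.5 mL Waymouth's MB 752/1 with penicillin-streptomycin. Test material was dissolved in EtOH-DMSO (1:1) and added at the start of culture; the solvent served as control. After 45 h, a developmental score was assigned and major malformations recorded. Controls were pooled across experiments.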

Series [14] is filed under the species Rattus norvegicus. The series is described as follows: Effect on growth and morphogenesis of organogenesis-staged rat embryo at 0.1 ug/mL after 45 hrs relative to control. It counts as functional. The essentials:
as §2

Series [15] is described as follows: Embryotoxicity in rat embryo at 5 ug/mL. It counts as toxicity. The essentials:
as §1

A short description of series [16]: Embryotoxicity in rat embryo at 20 ug/mL. It counts as toxicity. The essentials:
as §1

Series [17] is described as follows: Embryotoxicity in rat embryo at 80 ug/mL. It counts as toxicity. A digest of the protocol:
as §1

Series [18] in a line: Embryotoxicity in rat embryo at 250 ug/mL. It counts as toxicity. A digest of the protocol:
as §1

For 6 compounds, Activity and IC50 results are on record in ChEMBL document CHEMBL1158682, “Detecting potential teratogenic alkaloids from blue cohosh rhizomes using an in vitro rat embryo culture” (J Nat Prod, 1999).

For the compound `CN1C[C@@H]2C[C@H](C1)c1cccc(=O)n1C2`, the Activity in [1] stood at 22.9%; in series [2] it was 24%; in [3], 29.8%; in series [4] it was 26.2%; in the series listed under Rattus norvegicus [5], 29%. Further, in series [6], the IC50 – broadly, the concentration that gives 50% inhibition – was 0.05 µM.
`O=C1CCC[C@@H]2[C@@H]3C[C@H](CN12)[C@H]1CCCCN1C3`: the Activity in the series filed under Rattus norvegicus [7] was determined as 29.2%; in the series listed under Rattus norvegicus [8], 30.5%; in the series filed under Rattus norvegicus [5] it was 29.5%.
In the case of `O=c1cccc2n1C[C@H]1C[C@@H]2CN2CCCC[C@H]12` [ANAGYRINE], the Activity result in series [1] is “Active”; in [2] it was “Not Active”; in the series filed under Rattus norvegicus [7], 26.5%; in series [3] it was “Not Active”; in the series listed under Rattus norvegicus [8] it was 28.2%; in the series filed under Rattus norvegicus [10], 15.5%. In addition, the figures for the Activity result (in series [11]; in the series listed under Rattus norvegicus [5]) were “Not Active” and 28.2%, respectively. Moreover, the values for the IC50 in series [9] and in [6] were 132 µM and 2100 µM, respectively.
Turning to `COc1ccc2c(c1O)-c1c(O)c(OC)cc3c1[C@H](C2)[N+](C)(C)CC3` [MAGNOFLORINE], the Activity entry is “Not Active” in series [2]; 27.8% in the series filed under Rattus norvegicus [7]; “Not Active” in series [3]; “Not Active” in series [12]; 28.2% in the series listed under Rattus norvegicus [8]; “Not Active” in series [11]. Besides, the results for the Activity in the series filed under Rattus norvegicus [13] and in the series filed under Rattus norvegicus [5] were 28.2% and 29%, respectively.
For `COc1ccc2c(=O)oc3c(OC)cc(CCN(C)C)c4c(=O)oc1c2c34` [TASPINE], the Activity is 27.6% in the series filed under Rattus norvegicus [14]; “Toxic” in series [15]; “Not Active” in series [12]; “Toxic” in [16]; “Not Active” in [11]; 27.7% in the series filed under Rattus norvegicus [13]. For the same compound, the Activity entry in series [17] and in series [18] was “Toxic” in each case.
For the compound `CN1CCCCC1CC(=O)c1ccc(O)cc1` (stereo not given) [THALICHROIDINE], the Activity in the series filed under Rattus norvegicus [7] was 29.5%; in [3], “Not Active”; in the series listed under Rattus norvegicus [8], 29.2%; in series [11], “Not Active”; in the series listed under Rattus norvegicus [5], 30.8%.
